Experimental data: the EternaBench riboswitch data

Test system: MS2 coat protein
Assay: apparent Kd, MS2 coat protein; higher = weaker binding; RNA-MaP array; FMN 200 µM where present
Summary of the method: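 The titrant was SNAP-549-labelled MS2 coat protein, run from 0.7 or 1.5 nM in doubling steps to 3 µM. It was applied to designs transcribed by stalled E. coli RNA polymerase on Illumina sequencing-chip clusters, without ligand first and then with constant ligand, in 100 mM Tris-HCl pH 7.5, 80 mM KCl, 4 mM MgCl2, BSA, DTT, yeast tRNA and Tween-20. The apparent Kd is the median of filtered per-cluster binding-curve fits, with green signal normalised to red-channel RNA signal and control-cluster median Fmax.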

[1] = designed as: ON switch for flavin mononucleotide, no ligand
[2] = ligand present: flavin mononucleotide, designed as: ON switch for flavin mononucleotide
[3] = designed as: OFF switch for flavin mononucleotide, no ligand
[4] = ligand present: flavin mononucleotide, designed as: OFF switch for flavin mononucleotide

| Sequence | apparent Kd [1] [nM] | apparent Kd [2] [nM] | apparent Kd [3] [nM] | apparent Kd [4] [nM] |
| --- | --- | --- | --- | --- |
| UGCGAACAGGCUAACAUGAGGAUCACCCAUGUGGACUCAUGGUAGGAUAUCGGGAAGGAGGAAACCGAGAAGGGCCGGUGAGCC | 848 | 372 |  |  |
| UGCGCUCGGGUGAGGAUAUUAGGACUACAAUUGUAUGAGAAGGCACAUGAGGAUCACCCAUGUGGGUGAGCGCC |  |  | 922 | 420 |
| UGCGGUAGAGGAUAUACAUUGAAUUUGAUUCAUGUAAAACUACAUGAGGAUCACCCAUGUAGAAGGCUAUCGCU |  |  | 17.4 | 36.1 |
| UGCGGUAGAGGAUAUACGUAGAACUAGGUUCAUGUAAAACUACAUGAGGAUCACCCAUGUAGAAGGCUAUCGCU |  |  | 17 | 22.4 |
| UGCUACGGAGGAUAUACAUGAGGAUCACCCAUGUGAUAUAUUAUGCCGAGAGGCUAGUGUAGAAGGCCGUAGCU |  |  | 67 | 576 |
| UGCUACGUUUCGUAGCAGUGUCAUCGAGAAGGCCCUGACAUGAGGAUCACCCAUGUUGUUACAUGGGAGGAUAUCGAUGAUACU | 12.4 | 5.09 |  |  |
| UGGACCAGUACAGGAUAUGGUGACGCACAUGAGGAUCACCCAUGUCCGCAGCGUGCUCAGCACGCCCAGAAGGGUACUGAUUCG | 718 | 76.4 |  |  |
| UGGAUGGUAUGAGGAUAUGCGCGCGACACGCGCGCAGAAGGCAUGUCAAUAGACAUGAGGAUCACCCAUGUAUUAUCCAUCCAA | 201 | 14.8 |  |  |
| UGGCACCGAGGAUAUACAUGAGGAUCACCCAUGUUCGGAAAGCAUACGGUGGCUUGCUGUAGAAGGCGGGCCAC |  |  | 16.2 | 13 |
| UGGCUACAUGAGGAUCACCCAUGUCAGGAUAUGCCGUCGGCUUGCGUUCGUCGUUUGGGUAGAAGGGACUGCGG |  |  | 83.1 | 91.5 |
| UGGCUGAGUCGAGGAUAUGAUCUUCAUAUAAUAACAUGAGGAUCACCCAUGUAUAAUUACAUGGAUCAGAAGGCGACUCAGCCA |  | 38.1 |  |  |
| UGGGAUGGCUAGAAGGCUCCGUAAACUACAGGGAGAGGAUAUGGCACAUGAGGAUCACCCAUGUGUACCUGUAGGUGAUCCACA |  |  | 19 | 90.8 |
| UGGGAUGGCUAGAAGGCUCCUUAUACUACAGGGAGAGGAUAUGGCACAUGAGGAUCACCCAUGUGUACCUGUAGGUGAUCCACA |  |  | 113 | 108 |
| UGGUACAUCAUAGGAUAUCGUGUGUAAACAUGAGGAUCACCCAUGUCAUACGAGAGUAUGUAGAUCGAGAAGGAUGAUGUACCU | 18.1 | 16.1 |  |  |
| UGGUACUAGGGAGGAUAUGGAAAGAUACAUGAGGAUCACCCAUGUUUAAGAAUGCCGAGAGGCAACUAGAAGGCCCUAGUACCU | 11.1 | 5.29 |  |  |
| UGGUACUAGGGAGGAUAUGGGAAGAUACAUGAGGAUCACCCAUGUUUAAGAAUGCCAAGAGGCAACUAGAAGGCCCUAGUACCU | 384 | 17.8 |  |  |
| UGGUACUAGGGAGGAUAUGGGAAGAUACAUGAGGAUCACCCAUGUUUAAGAAUGCCGAGAGGCAACUAGAAGGCCCUAGUACCC | 430 | 19.1 |  |  |
| UGGUACUAGGGAGGAUAUGGGAAGAUACAUGAGGAUCACCCAUGUUUAAGAAUGCCGAGAGGCAACUAGAAGGCCCUAGUCCCU | 317 | 19.1 |  |  |
| UGGUACUAGGGAGGAUAUGGGAAGAUACAUGAGGAUCACCCAUGUUUAAGAAUGCCGAGAGGCAACUAGAAGGCCUUAGUACCU | 504 | 20.8 |  |  |
| UGGUACUAGGGAGGAUAUGGGAAGAUACAUGAGGAUCACCCAUGUUUAAGAAUGCCGAGAGGGAACUAGAAGGCCCUAGUACCU |  | 14.5 |  |  |
| UGGUACUAGGGAGGAUAUGGGAAGAUACAUGAGGAUCACCCAUGUUUAAUAAUGCCGAGAGGCAACUAGAAGGCCCUAGUACCU | 253 | 13.9 |  |  |

| Sequence | apparent Kd [1] [nM] | apparent Kd [2] [nM] | apparent Kd [3] [nM] | apparent Kd [4] [nM] |
| --- | --- | --- | --- | --- |
| UGGUACUAGGGAGGAUAUGGGAAGAUACAUGAGGAUCACCCAUGUUUAGGAAUGCCGAGAGGCAACUAGAAGGCCCUAGUACCU | 832 | 46.1 |  |  |
| UGGUACUAGGGAGGAUAUGGGAAUAUACAUGAGGAUCACCCAUGUUUAAGAAUGCCGAGAGGCAACUAGAAGGCCCUAGUACCU | 11.1 | 4.85 |  |  |
| UGGUACUAGGGAGGAUAUGGGAUGAUACAUGAGGAUCACCCAUGUUUAAGAAUGCCGAGAGGCAACUAGAAGGCCCUAGUACCU | 448 | 174 |  |  |
| UGGUACUAGUGAGGAUAUGGGAAGAUACAUGAGGAUCACCCAUGUUUAAGAAUGCCGAGAGGCAACUAGAAGGCCCUAGUACCU | 388 | 35.8 |  |  |
| UGGUAGUCAGGAUAUACGAACAUGUCGCCAGAUGUCAAGGUACAUGAGGAUCACCCAUGUAGAAGGGACUAGAA |  |  | 44.5 | 48.2 |
| UGGUCAUCAUCAGGAUAUUAACGUGGGCUACAUUAAGAAGGGAUAGUGGGAGAGGAAGUGAAACAUGAGGAUCACCCAUGUUGU | 13.5 | 11.3 |  |  |
| UGUAAAUUAUUAAGUAAUUAGGCGAAGGAUAUAUAACAUGAGGAUCACCCAUGUACUAAAUUGAAGUAGAAGGUUGAACAUUUC | 14.5 | 12.9 |  |  |
| UGUAAAUUAUUAAGUAAUUAGGCGAAGGAUAUAUAACAUGAGGAUCACCCAUGUACUAAAUUGAAGUAGAAGGUUGAGCAUUUC | 16.5 | 14.6 |  |  |
| UGUAAUGCUAUUGCAGAGGUUUAGAAGGAUAUACAUCGACAUGACCGUACAUGAGGAUCACCCAUGUAGAAGGUCUAACUUCGU |  |  | 5.61 | 5.55 |
| UGUACAUUAUUAAGUAAUUAGGCGAAGGAUAUAUAACAUGAGGAUCACCCAUGUACUAAAUUGAAGUAGAAGGUUGAGCAUUUC | 16.2 | 13.7 |  |  |
| UGUAGUUCAGGAUAUGAUGUUUAAUACAUGAGGAUCACCCAUGUAGAUCCUGAAUUAACAUCAGAAGGGAAUAUUU |  |  | 20.7 | 45.2 |
| UGUAUCUAGUAAGGAUAUACUAUUGAUUCAAUUGUAGAAGGUACAGACAUGAGGAUCACCCAUGUAGUUAUGGAUAUUAGAUAU | 74.1 | 42.3 |  |  |
| UGUAUGGACAGAGGAUAUACCGAUAGGAUCUACUAUCGAAUAAUCCUCACAUGAGGAUCACCCAUGUAGAAGGCUGUCCAUACU |  |  | 21.2 | 142 |
| UGUAUGGACAGAGGAUAUGCCGAUAGGAUCUACUAUCGAAGAAUCCUCACAUGAGGAUCACCCAUGUAGAAGGCUGUCCAUACC |  |  | 8.57 | 36.8 |
| UGUAUGGACAGAGGAUAUGCCGAUAGGCUCUACUAUCGAAGAAUCCUCACAUGAGGAUCACCCAUGUAGAAGGCUGUCCAUACU |  |  | 18.1 | 41.3 |
| UGUCAGUAACAAGGAUAUUGGAGUUAAUGGCUACGAGAAGGUGUUACAUGAGGAUCACCCAUGUCCUCGCCUGUAGCAAGGACA |  |  | 87.2 | 567 |
| UGUCAUAUAUAGAAGGGUAGUAGGGAUUUACAUGAGGAUCACCCAUGUAUUAUAGGAUAUGUGUAUAGUUUUUAUUCAAGUUUA |  |  | 24.7 | 18.8 |
| UGUCAUUUACAGAAGGGUAGUUGGGUUAUACAUGAGGAUCACCCAUGUUAUACAGGAUAUGUGUAAAGUUAUUAUUAAAGUACA |  |  | 30.1 | 36 |
| UGUCCAUAGCAGAAGGACAUAAAUUUCCAUGAAAACAUGAGGAUCACCCAUGUAGGAUAUGCUAUGGACUAAGAGCGAAAGCUC |  |  | 5.21 | 10.3 |
| UGUCCUUGAGGCUCGGACGUGUCGCCAGAAGGCAAUUUCUGACAUGAGGAUCACCCAUGUCCAAUUGAGGAUAUGGCUGCGAAG | 27.2 | 7.52 |  |  |
